Screens as filed in PubChem.
Diaph act CS: activates diaphorase or chemically reduces, flagging diaphorase assay artifacts; Diaphorase/resazurin coupled assay, resorufin fluorescence, 16 min; stronger effect = higher value; 1 = vehicle wells, 0 = NADH-free wells; activation factor at 20 µM; actives 0.005% (n = 190,000); AID 1229;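 active = diaphorase activity raised at least twofold by the compound at 20 µM; inactive = activation factor below 2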
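Material: Purified diaphorase enzyme from Clostridium kluyveri | Buffer or medium: 50 mM HEPES pH 7.4 with 4.542 mM MgCl2, 0.005% Tween 20 | Times: 16 min enzyme reaction, ambient temperature | Signal: Red resorufin fluorescence at 544/590 nm excitation/emission | Measure: Increased resorufin signal from activators or reducing compounds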
WT yeast gro inh: growth inhibition of WT yeast, mitochondrial fusion screen; mitochondrial fusion phenotypic screen, WT strain; inhibition, % at 10 µM; actives 2.1% (n = 190,000); in the data active = inhibition above about 58%; tested in S. cerevisiae
PMI activator: activators of human phosphomannose isomerase | activation factor at 20 µM | purified human PMI, coupled resazurin fluorescence, 20 min; stronger effect = higher value; 1 = vehicle control, 0 substrate-free wells | P34949 | actives 0.005% (n = 190,000);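 active = activation factor of 2 or more at 20 µM, relative to plate controls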
Target sequence (P34949 whole entry, looked up): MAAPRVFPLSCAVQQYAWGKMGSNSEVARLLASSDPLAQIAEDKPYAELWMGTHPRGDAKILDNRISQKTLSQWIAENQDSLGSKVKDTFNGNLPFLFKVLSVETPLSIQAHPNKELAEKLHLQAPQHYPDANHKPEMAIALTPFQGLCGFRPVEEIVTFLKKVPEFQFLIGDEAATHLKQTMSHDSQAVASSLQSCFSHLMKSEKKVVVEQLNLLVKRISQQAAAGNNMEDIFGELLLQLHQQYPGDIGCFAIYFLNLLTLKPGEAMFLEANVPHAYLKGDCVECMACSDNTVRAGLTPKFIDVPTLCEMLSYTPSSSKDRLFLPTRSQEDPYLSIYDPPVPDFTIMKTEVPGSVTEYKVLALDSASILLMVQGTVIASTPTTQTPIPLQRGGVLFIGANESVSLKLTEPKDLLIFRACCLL
Lmaj promast: Leishmania major promastigote growth inhibition | Leishmania major promastigotes, resazurin fluorescence viability | inhibition, % at 10 µM | actives 9% (n = 200,000) | AID 1063; in the data active = inhibition above about 50%;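 note: promastigotes grown with compound for 44 hours at 28 °C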
PMI act hi M6P: activators of human phosphomannose isomerase at near-saturating mannose 6-phosphate | activation factor at 20 µM | actives 0.34% (n = 190,000) | P34949 | AID 1216 | coupled PMI enzyme assay, resazurin fluorescence, 20 min; stronger effect = higher value; 1 = untreated enzyme, 0 = substrate-free blank;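 active = activation factor of 2 or more at 20 µM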
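Material: human phosphomannose isomerase with PGI, G6PDH, diaphorase coupling enzymes / Reagent: Man-6-P substrate 1.0 mM / Dosing: single compound dose of 20 µM, 1% DMSO final / Incubation: enzyme reaction with compound 20 min at room temperature / Signal: resorufin fluorescence (Ex 544/Em 590 nm) from resazurin via diaphorase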
Starred values were filed as active, the others as inactive; . = no result given. An excerpt weighted towards active compounds, which were near 10% of everything screened.

SMILES	Diaph act CS	WT yeast gro inh	PMI activator	Lmaj promast	PMI act hi M6P
CCCCc1nc2ccccc2c(=O)n1-c1ccccc1[N+](=O)[O-]	0.8	8	1	6	1
CC(C)OC(=O)c1c(N)n(Cc2ccco2)c2nc3ccccc3nc12	.	-1	.	56*	.
CCOC(=O)c1cc2c(cn1)[nH]c1ccccc12	1	-11	1	-6	1
CN1C(=O)CN=C(c2ccccc2)c2cc(Cl)ccc21	0.8	-6	1	.	1
c1ccc(CNCCc2ccc3c(c2)OCO3)nc1	0.9	2	1.1	0	1.1
Cc1ccc(-n2c(O)c(/C=N/N3CCCCC3c3cccnc3)c(=O)[nH]c2=S)cc1 (stereo not given)	0.8	2	1	-4	1
CC(=O)N1CCC(N2CCCC(C(=O)c3cccc(Cl)c3)C2)CC1 (stereo not given)	.	7	.	92*	.
COc1ccc(OCC(=O)N2CCN(Cc3nc4cc([N+](=O)[O-])ccc4n3C)CC2)cc1	0.9	-12	0.8	-5	0.9
Cc1cc(/C=C2/C(=O)NC(=O)N(c3ccccc3)C2=O)c(C)n1-c1ccc(F)cc1	.	.	.	0	.
Oc1ccc(Br)cc1CN1CCN(c2ccccc2)CC1	0.8	9	0.8	11	0.9
CCCCCn1c(=O)c(C(=O)Nc2ccccc2S(N)(=O)=O)c(O)c2ccccc21	.	77*	.	96*	.
COc1ccccc1CCNCc1ccc(OC)c(OC)c1OC	1.2	-14	1.1	13	1.2
COc1ccccc1-n1c(-c2cccs2)nc2ccccc2c1=O	0.9	14	1.1	15	1.1
CS(=O)(=O)NCc1nnc2n1-c1ccc(Cl)cc1C(c1ccccc1)=NC2	0.9	-2	1	-7	1
O=C1NC(=O)N(Cc2ccccc2)C(=O)/C1=C\C=C\c1ccco1	0.9	-8	1.4	77*	1.7
O=C(Cc1ccccc1)N1CCN(CC2CC3C=CC2C3)CC1 (stereo not given)	1	-20	1.1	67*	1.2
Cc1ccc(N2C(=O)NC(=O)C(CCc3ccccn3)(Cc3ccc(F)cc3)C2=O)cc1 (stereo not given)	.	-11	.	13	.
CCn1cc(CN2CCCC(C(=O)c3sccc3C)C2)cn1 (stereo not given)	0.8	-1	0.9	54*	0.9
CCCCn1c(=O)c(C(=O)Nc2nnc(C(C)C)s2)c(O)c2ccccc21	0.8	69*	1	-8	1.1
NS(=O)(=O)c1ccc(N=Cc2c(O)n(C3CCCCC3)c(=O)n(C3CCCCC3)c2=O)cc1	0.7	96*	0.9	65*	0.9
COc1ccc(N/N=C/c2c(O)n(-c3cccc(C)c3)c(=O)[nH]c2=O)cc1	0.9	57	1.7	94*	2.7*
C=CCN1C(=O)/C(=C/c2cc(C)n(-c3cccnc3)c2C)C(=O)NC1=S	0.6	-2	0.5	99*	0.3
Cc1ccc(C(=O)C2CN(C)CC2C(=O)c2ccc(C)cc2)cc1 (stereo not given)	0.9	5	1.1	2	1.1
COc1ccccc1OCCCn1cc(C(=O)c2ccco2)c2ccccc21	0.8	31	0.8	9	0.8
CN(C)C(Cc1ccccc1)C(=O)c1ccccc1 (stereo not given)	1	-9	1.1	-1	1
SMILES	Diaph act CS	WT yeast gro inh	PMI activator	Lmaj promast	PMI act hi M6P
COCCOC(=O)c1c(N)n(Cc2ccco2)c2nc3ccccc3nc12	0.7	.	1.2	21	1.2
O=C1C(=O)c2cccc3cccc1c23	0.8	3	0.8	23	0.6
Fc1ccccc1CCNCc1cccc2ccccc12	1	12	1.1	77*	1
COc1ccccc1Sc1ccccc1CC(C)N (stereo not given)	1.1	4	1.1	95*	1.1
CCC(COC(=O)NC)NC(=O)Oc1ccccc1 (stereo not given)	1	11	1	0	1.1
CCC(C)N1C(=O)/C(=C\c2cnc(N(C)C)nc2)C(=O)NC1=S (stereo not given)	1	-1	1.6	14	1.6
O=[N+]([O-])c1cccc(CN2CCN(Cc3ccc(Cl)cc3)CC2)c1	1	26	0.9	85*	0.8
OCC12CO[C@@H]3c4ccccc4[C@H](OC1)N32 (stereo not given in full)	0.9	-10	0.9	-2	0.9
CCOc1ccc(Cl)cc1CNCCc1ccc(F)cc1	1	-1	1.1	65*	1.1
COc1ccc(N/N=C/c2c(O)n(-c3ccc(C)c(C)c3)c(=O)[nH]c2=O)cc1	1	55	1.2	88*	1.2
CN1CCN(Cc2nc3ccccc3c(=O)[nH]2)CC1	0.9	-4	0.9	-1	0.9
COc1ccccc1Cn1c(SCC#N)nc2cc(C(=O)N3CCC4(CC3)OCCO4)ccc2c1=O	1	-6	1	18	1
C1=C(CCNCc2ccccc2)CCCC1	0.9	10	1	73*	1
C/C(=N\Nc1ccccc1)c1c(O)n(Cc2ccccc2)c(=O)[nH]c1=O	0.9	31	1.6	19	2.5*
CCN(CC)CCCN=C(C)c1c(O)n(C2CCCCC2)c(=O)[nH]c1=O	1.1	8	1	93*	1.1
O=[N+]([O-])c1cc(F)c(N2CCCC2)cc1N1CCNCC1	1	9	1.1	26	1
O=C1/C(=C\c2cc3c(cc2Cl)OCO3)N2CCC1CC2	0.6	-16	0.6	73*	0.4
CCCCn1c(O)c(C(C)=NC(Cc2c[nH]c3ccccc23)C(=O)OC)c(=O)[nH]c1=O (stereo not given)	0.8	9	0.8	99*	0.8
COc1ccc(OC)c(N2C(=O)NC(=O)/C(=C/c3ccc([N+](=O)[O-])s3)C2=O)c1	0.6	22	0.6	97*	0.4
CN1CCN(S(=O)(=O)c2ccc(Cl)nc2)CC1	0.9	-17	0.9	-4	1
CCCCn1c(O)c(/C(CC)=N/N2CCCCC2c2cccnc2)c(=O)[nH]c1=S (stereo not given)	0.8	59*	1	34	0.9
CN1CCN(c2ccc([N+](=O)[O-])c(N/N=C3\CN4CCC3CC4)c2)CC1	1.1	42	1	92*	1
CCC(=O)Nc1ccc(N2CCN(CC)CC2)c(Cl)c1	0.9	70*	1	-3	0.9
CN1CCCC(C(=O)c2ccc(Cl)cc2)C1 (stereo not given)	0.9	-5	0.9	45	0.9
CN1CCN(c2ccc(S(=O)(=O)C(F)(F)F)cc2[N+](=O)[O-])CC1	0.9	-1	1	51*	1.1
COC(=O)C(O)(c1ccc(NC(=S)NC(=O)c2ccccc2)cc1)C(F)(F)F (stereo not given)	0.7	35	0.8	8	0.9
